The source of these data is publication PMC3954597 (Biochemistry, 2014).

One may read the Km as the substrate concentration at which the rate is half of its maximum. As a reminder, the kcat is the number of substrate molecules converted per active site and unit of time at saturation.

Numbering of substitutions follows the chain as printed. Read-outs that look alike come from different tables or passages of the source. Square brackets hold non-standard residues; d marks the D form. pY = N[C@@H](Cc1ccc(OP(=O)(O)O)cc1)C(=O)O

In one assay the target is T1, R47E PTP1B (Homo sapiens, UniProt P18031, R47E).
T1 sequence (P18031 1-321 R47E): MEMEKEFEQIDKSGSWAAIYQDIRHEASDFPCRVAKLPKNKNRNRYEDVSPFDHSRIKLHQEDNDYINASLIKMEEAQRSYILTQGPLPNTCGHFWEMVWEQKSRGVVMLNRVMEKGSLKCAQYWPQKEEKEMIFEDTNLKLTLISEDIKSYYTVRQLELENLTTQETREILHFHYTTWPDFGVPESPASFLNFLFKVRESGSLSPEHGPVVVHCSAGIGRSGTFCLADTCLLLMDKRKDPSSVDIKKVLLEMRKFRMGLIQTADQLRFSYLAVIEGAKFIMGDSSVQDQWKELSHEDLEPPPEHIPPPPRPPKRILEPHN
Briefly: PTP assay, R47E PTP1B. The assay is classed as biochemical. In outline: (§1)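 E. coli-expressed catalytic domains were used: wild-type, R24M or R47E PTP1B (aa 1–321), and SHP-1 (aa 205–595). Reactions started with PTP (0.5–20000 nM final) and dephosphorylation was monitored continuously at 282 nm. kcat, KM and kcat/KM came from initial-rate fits (Michaelis–Menten, or V = kcat[E][S]/KM when KM >> [S]) or from fits of progress curves.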

Another assay addresses T2, PTP1B (Homo sapiens, UniProt P18031).
T2 sequence (P18031 1-321): T1 sequence (P18031 1-321 R47E) with E47R
Nature of the assay: PTP assay, wild-type PTP1B. The assay is classed as biochemical. The settings on record: WT PTP1B aa 1–321; pH 7.4. The essentials:
as §1

Another assay has as its target T3, R24M PTP1B (Homo sapiens, UniProt P18031, R24M).
T3 sequence (P18031 1-321 R24M): T1 sequence (P18031 1-321 R47E) with R24M, E47R
Briefly: PTP assay, R24M PTP1B. The format is biochemical. The essentials:
as §1

The next assay has as its target T4, PTPD1 (Homo sapiens, UniProt Q16825).
T4 sequence (Q16825 875-1174): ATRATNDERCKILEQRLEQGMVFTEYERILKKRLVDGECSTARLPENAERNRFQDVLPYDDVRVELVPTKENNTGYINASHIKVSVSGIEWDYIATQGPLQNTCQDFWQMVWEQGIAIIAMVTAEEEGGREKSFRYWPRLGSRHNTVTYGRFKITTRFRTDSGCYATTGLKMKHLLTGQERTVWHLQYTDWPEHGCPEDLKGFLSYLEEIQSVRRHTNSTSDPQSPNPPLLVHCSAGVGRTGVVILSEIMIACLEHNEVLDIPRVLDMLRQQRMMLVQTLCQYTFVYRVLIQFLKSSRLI
Briefly: Pre-steady-state. The assay is classed as biochemical. The settings on record: 25 °C; initial phase not resolved, too fast for the instrument.

Assay [1] concerns the target T5, PTP-PEST catalytic domain (aa 5-300), GST fusion (human) (UniProt Q05209).
T5 sequence: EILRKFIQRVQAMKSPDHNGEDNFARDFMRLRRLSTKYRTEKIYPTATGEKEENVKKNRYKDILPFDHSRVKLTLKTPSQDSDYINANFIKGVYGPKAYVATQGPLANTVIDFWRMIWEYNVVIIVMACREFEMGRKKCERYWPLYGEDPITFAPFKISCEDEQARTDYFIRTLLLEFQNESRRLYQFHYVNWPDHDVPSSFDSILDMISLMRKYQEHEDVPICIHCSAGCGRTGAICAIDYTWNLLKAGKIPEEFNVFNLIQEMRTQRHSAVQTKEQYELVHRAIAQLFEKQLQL

For assay [2], the target named is T6, HePTP (aa 22-335), GST fusion (human) (UniProt P35236).
T6 sequence: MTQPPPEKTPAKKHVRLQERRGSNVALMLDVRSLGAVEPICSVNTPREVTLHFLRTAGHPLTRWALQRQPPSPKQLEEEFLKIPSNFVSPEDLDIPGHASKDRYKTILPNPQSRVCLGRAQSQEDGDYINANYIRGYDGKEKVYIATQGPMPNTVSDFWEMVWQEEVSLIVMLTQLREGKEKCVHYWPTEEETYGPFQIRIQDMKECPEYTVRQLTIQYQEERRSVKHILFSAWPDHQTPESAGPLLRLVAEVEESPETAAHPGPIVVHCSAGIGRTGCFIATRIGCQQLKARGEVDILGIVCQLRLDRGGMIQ

Assay [3] has as its target T7, R24M PTP1B catalytic domain (amino acids 1-321) (human) (UniProt P18031).
T7 sequence: T1 sequence (P18031 1-321 R47E) with R24M, E47R

For assay [4], the target named is T8, wild-type PTP1B catalytic domain (amino acids 1-321) (human) (UniProt P18031).
T8 sequence: T1 sequence (P18031 1-321 R47E) with E47R

In assay [5] the target is T9, R47E PTP1B catalytic domain (amino acids 1-321) (human) (UniProt P18031).
T9 sequence: T1 sequence (P18031 1-321 R47E)

For assay [6], the target named is T8, wild-type PTP1B catalytic domain (amino acids 1-321) (human). This is another data set of the same source.

Regarding `O=[N+]([O-])c1ccc(OP(=O)(O)O)cc1` [pNPP, p-nitrophenyl phosphate, reference compound], the Km on R47E PTP1B (R47E PTP1B aa 1–321, pH 7.4) is 2800 ± 300 µM; at R24M PTP1B (R24M PTP1B aa 1–321, pH 7.4) it was 3 ± 0.1 µM. The kcat at R47E PTP1B (R47E PTP1B aa 1–321, pH 7.4) was 16 ± 1 s⁻¹; at R24M PTP1B (R24M PTP1B aa 1–321, pH 7.4) it was 17 ± 1 s⁻¹. The “kcat/KM x 10^7” value was 0.00057 x 10^7 M^−1 s^−1 at R47E PTP1B (R47E PTP1B aa 1–321, pH 7.4); 0.00069 x 10^7 M^−1 s^−1 on PTP1B; 0.00057 x 10^7 M^−1 s^−1 on R24M PTP1B (R24M PTP1B aa 1–321, pH 7.4). On R47E PTP1B (ratio of kcat/KM, WT over R47E PTP1B (fold decrease by the mutation)), the WT/R47E came to 1.2. The WT/R24M at R24M PTP1B (ratio of kcat/KM, WT over R24M PTP1B (fold reduction by the mutation)) is given as 1.2. For the same molecule, the “k of initial phase” value at PTPD1 was more than 100 s⁻¹.

B1: Ac-YDEDFpYDYEF-NH2 (acidic) (peptide)
peptide: Ac-YDEDF[pY]DYEF-NH2
SMILES: CC(=O)N[C@@H](Cc1ccc(O)cc1)C(=O)N[C@@H](CC(=O)O)C(=O)N[C@@H](CCC(=O)O)C(=O)N[C@@H](CC(=O)O)C(=O)N[C@@H](Cc1ccccc1)C(=O)N[C@@H](Cc1ccc(OP(=O)(O)O)cc1)C(=O)N[C@@H](CC(=O)O)C(=O)N[C@@H](Cc1ccc(O)cc1)C(=O)N[C@@H](CCC(=O)O)C(=O)N[C@@H](Cc1ccccc1)C(N)=O
With B1, the KM, steady-state dephosphorylation of the pY peptide in assay [1] was found to be 2.2 µM; in assay [2], 280 µM.

B2: Ac-ASSDEpYAA-NH2 (peptide)
peptide: Ac-ASSDE[pY]AA-NH2
SMILES: CC(=O)N[C@@H](C)C(=O)N[C@@H](CO)C(=O)N[C@@H](CO)C(=O)N[C@@H](CC(=O)O)C(=O)N[C@@H](CCC(=O)O)C(=O)N[C@@H](Cc1ccc(OP(=O)(O)O)cc1)C(=O)N[C@@H](C)C(=O)N[C@@H](C)C(N)=O
As for B2, the KM, steady-state dephosphorylation of the pY peptide in assay [3] worked out at 3.8 µM; in [4], 1.9 µM; in [5], 32 µM; in assay [6], 1.8 µM.
